Experimental data collected from several papers.
Lines come from different studies, so protocols differ.
Target: Cyclin-dependent kinase 16 (CDK16, Homo sapiens, UniProt Q00536)

| Compound | assay | conditions | remaining binding |
| --- | --- | --- | --- |
| O=C(NC[C@@H]1[C@H]2CN(C(=O)OCc3cc(C(F)(F)F)cc(C(F)(F)F)c3)C[C@@H]12)c1ccc2[nH]nnc2c1 | cell-free assay, competition with immobilised ligand | 1 µM | 100% |
| O=C(c1ccc(Nc2ncc(Cl)c(-c3cc4ccccc4s3)n2)cc1)N1CCC(N2CCCC2)CC1 | binding, competition with immobilised ligand | 1 µM | 0.7% |
| O=C(Nc1ccc(Oc2ccc(F)cc2)cc1)N1CCc2ncccc2[C@H]1c1ccc(F)cc1 | cell-free assay, competition with immobilised ligand | 1 µM | 65% |
| O=C(Nc1c[nH]nc1C(=O)NC1CCNCC1)c1cc(F)cc(F)c1 | binding, competition with immobilised ligand | 1 µM | 12% |
| CC(C)CC(=O)N1CCc2nc(-c3ccc(Br)cc3)nc(N(C)Cc3ccccc3)c2C1 | cell-free assay, competition with immobilised ligand | 0.1 µM | 100% |
| N#Cc1ccccc1CSc1nnc2c(n1)[nH]c1ccccc12 | binding, competition with immobilised ligand | 10 µM | 100% |
| N[C@H]1CCN(c2nccc(-c3cnn4ncccc34)n2)C1 | binding | 1 µM | 100% |
| CC(C)(C)c1ccc(-c2nc(CBr)nn2-c2cccc(O)c2)cc1 | cell-free assay, competition with immobilised ligand | 10 µM | 69% |
| Cc1cnn2ncc(-c3ccnc(N(C)C)n3)c2c1 | binding | 1 µM | 100% |
| C[C@@]1(Cc2ccc(C#N)cc2)C(=O)N(c2cc(Cl)cc(Cl)c2)c2ncc(C(=O)NC3(c4nc(C5CCC5)no4)CC3)n21 | cell-free assay, competition with immobilised ligand | 1 µM | 97% |
| C[C@@H]1CN(c2ccc3ncc(-c4ccc5[nH]nc(C6CC6)c5c4)n3n2)C[C@H](C)O1 | binding, competition with immobilised ligand | 0.5 µM | 100% |
| COc1cc(-c2cn(C3CCc4c(F)cccc4N(CC(F)(F)F)C3=O)nn2)ccc1-n1cnc(C)c1 (stereo not shown) | cell-free assay, competition with immobilised ligand | 1 µM | 82% |
| CN(C)c1nccc(-c2cnc3ncccn23)n1 | binding | 1 µM | 73% |
| CNC(=O)[C@@H]1CC[C@@H](n2c(-c3ccc4cnccc4c3)nc3ccc(C(=O)NCc4cccc(C(N)=O)c4)cc32)C1 | binding, competition with immobilised ligand | 1 µM | 100% |
| F[C@@H]1CCN(c2nccc(-c3cnn4ncccc34)n2)C1 | binding | 1 µM | 100% |
| COc1cnc(Nc2cccc(S(N)(=O)=O)c2)nc1N1CCN(c2ccccc2)C(=O)C1 | binding, competition with immobilised ligand | 1 µM | 92% |
| COc1ncc2cc3ccccc3nc2c1C#N | cell-free assay, competition with immobilised ligand | 5 µM | 97% |
| Cc1nc(N2CC[C@@H](O)C2)ncc1-c1cc(C(F)(F)F)cc2[nH]ncc12 | binding, competition with immobilised ligand | 1 µM | 75% |
| c1cnn2ncc(-c3ccnc(N4CCC45COC5)n3)c2c1 | binding | 1 µM | 97% |
| CNCc1ccccc1-c1csc([C@H](C)Nc2nc(C)nc3cc(OC)c(OC)cc23)c1 | cell-free assay, competition with immobilised ligand | 1 µM | 83% |
| O=C(NCCCN1CCOCC1)c1ccc(Nc2nccc(-c3cc4ccccc4s3)n2)cc1 | binding, competition with immobilised ligand | 1 µM | 75% |
| FC(F)(F)Oc1cccc(-c2cnc3ccc(-c4ccncc4)nn23)c1 | cell-free assay, competition with immobilised ligand | 5 µM | 53% |
| CS(=O)(=O)NCC[C@H](NC(=O)c1cncc2c1cnn2-c1ccc(F)cc1)c1ccnc(S(C)(=O)=O)c1 | cell-free assay, competition with immobilised ligand | 1 µM | 100% |
| CN(C)c1nccc(-c2cnn3ncccc23)n1 | binding | 1 µM | 100% |
| O=C(NCCCN1CCOCC1)c1ccc(Nc2ncc(Cl)c(-c3ccc(Cl)s3)n2)cc1 | binding, competition with immobilised ligand | 1 µM | 23% |
